From PubChem BioAssay
In the library only some 2.3% were active in any assay of this set; here they are far more common.
Beta apoptosis: beta cell apoptosis inhibition; INS-1E cytokine-induced death, ATP luminescence, 48 h; percent of positive-control rescue, neutral wells zero; AID 435005; protection from apoptosis, % (no concentration beside the values); 300,000 tested, 0.8% active;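 active = Every replicate reaches about 75%, or at least half do and their mean reaches it too, limit read from the data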;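 note: higher means more ATP so stronger rescue from cytokine killing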
KLF5 inhibitor: kruppel-like factor 5 inhibition | AID 1700 | DLD-1 KLF5 promoter-luciferase reporter, luminescence | inhibition, % at 5 µM | 290,000 tested, 0.23% active;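 active = inhibition above a per-plate limit of that plate's mean compound inhibition plus 3 SD, cut at about 60% in these data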;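 note: higher means less KLF5 promoter-driven luciferase light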
HIF activator: HIF pathway transcriptional activation. 300,000 tested, 0.32% active. U2OS HRE-luciferase reporter, luminescence; normalized: DMSO 0%, desferrioxamine 100%. activation, % at 7.5 µM (by protocol). AID 1910;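 active = mean activation of at least 10% of the iron chelator positive control signal, with at least half of replicates also reaching 10%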
T cruzi inh: T. cruzi replication inhibition; T. cruzi beta-gal in NIH3T3, luminescence, 90 h; AID 1885; inhibition, % (no concentration beside the values); 300,000 tested, 1.4% active;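 active = mean inhibition across valid replicates above about 55%, limit read from the data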;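 note: signal also drops with host cell toxicity which is not excluded here; higher percent means less beta-gal luminescence so fewer parasites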
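System: NIH/3T3 fibroblasts plus reporter T. cruzi. Medium: DMEM plus 2% FBS. Probe or stimulus: 5000 reporter trypomastigotes per well. Compound: single 50 nL compound addition per well in DMSO. Incubation: co-culture of at least 90 h after 3 h attachment. Detection: GalScreen β-gal luminescence, detergent lysis, 60 min. Evaluation: parasite load inhibition, %.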
A1 inh: inhibitors of the anti-apoptotic protein A1, read as caspase activation | 330,000 tested, 0.066% active | MEF A1-2A-BIM cells, Caspase-Glo 3/7 luminescence, 3 h; percent of clofoctol response, vehicle zero | caspase activation, % (test concentration not listed);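 active = over half of replicate activation scores above 10%, or exactly half above 10 with the replicate mean above 10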
Hits are given with their value; – = inactive; · = not tested or not shown.

SMILES	Beta apoptosis	KLF5 inhibitor	HIF activator	T cruzi inh	A1 inh
CCn1ncc([N+](=O)[O-])c1C(=O)N1CCc2ccccc2C1	–	–	–	–	–
C=CCc1ccccc1OCC(O)CN1CCN(CCN2C(=O)c3cccc4cccc(c34)C2=O)CC1 (centres undefined)	–	–	–	–	–
COc1cc(OC)cc(-c2c(-c3cccs3)c3cc(-c4ccc5[nH]ccc5c4)ccc3n2C)c1	–	·	·	·	–
CCC(C)[C@H](NC(=O)C1CC(=O)N(c2ccc(OC)cc2)C1)C(=O)NC1CCCC1 (some centres undefined)	–	–	–	–	–
CCN(CC)CCNC(=O)c1cc2c(s1)-c1ccccc1SC2	–	–	–	54.9	–
CC1(C)CCN2CCC(C)(C)c3c(O)ccc1c32	111	–	–	–	–
CC(=O)c1c(C)oc2c1C(=O)c1ccccc1C2=O	96	–	–	–	–
CCc1ccccc1NC(=O)CN(C)C(=O)c1cccc(S(=O)(=O)N2CCCCCC2)c1	–	·	·	·	–
CC(C)(C)n1nnnc1C(c1cccs1)N(Cc1ccc(Cl)cc1)CC1CCCO1 (centres undefined)	–	–	–	58.2	–
CCCN1CCCc2cc(CN)ccc21	98	–	–	89	–
CC1=CCC(C(=O)O)C(C(=O)NC2CCCCC2)C1 (centres undefined)	–	–	–	–	–
COc1ccc(CNC(=O)c2c(C)oc3c2C(=O)c2ccccc2C3=O)cc1	109	–	–	–	–
O=C(c1ccc(F)cc1)C(CN1CCOCC1)c1ccccc1 (centres undefined)	·	–	–	58	–
Cc1ccc(-n2cnn(-c3ccc([N+](=O)[O-])cc3[N+](=O)[O-])c2=O)cc1	–	–	–	57.2	–
O=C(NC1CCCC1)c1ccc([N+](=O)[O-])s1	–	–	–	72.4	–
COc1ccc(-c2nnc(SCC(=O)NC3CC3)o2)cc1	–	·	·	·	–
Cc1csc2c(N3CCN(C(=O)NC(C)(C)C)CC3)ncnc12	–	–	–	–	–
O=C(Nc1c(C(=O)N2CCOCC2)oc2ccccc12)c1ccccc1Cl	–	–	–	–	–
CCOc1ccc(NCc2ccccc2OCc2cccc(F)c2)cc1	–	–	–	55	–
CC(C)Cn1cnc2c1c(=O)[nH]c(=O)n2Cc1ccccc1	·	–	–	–	–
CCn1c(=NC(=O)CS(=O)(=O)c2ccccc2)sc2cccc(OC)c21	·	·	–	58	–
Cc1ccc2[nH]c3c(c2c1)CCCC3NC(=O)CCl (centres undefined)	–	–	–	–	5.3
CCOC(=O)CN(C)Cc1cn[nH]c1-c1ccc2cc(OC)ccc2c1	·	–	–	–	–
S=C(Nc1ccc(Nc2ccccc2)cc1)NC1CCCCCC1	–	–	–	55	–
C=C1SC(Nc2c(C)cccc2C)=NC12CCCCC2	–	–	–	64	–
SMILES	Beta apoptosis	KLF5 inhibitor	HIF activator	T cruzi inh	A1 inh
C#CCn1c(=NC(=O)c2ccc(S(=O)(=O)N3CCc4ccccc4C3)cc2)sc2cc(S(N)(=O)=O)ccc21	104	–	–	–	–
COc1ccc(SCCc2ccncc2)cc1	–	–	–	69.8	–
NC(=O)NNc1ncc(C(F)(F)F)cc1Cl	–	–	–	–	–
COc1ccc(N(C(=O)c2snc(C(N)=O)c2N)C(C(=O)NC2CCCC2)c2cc(OC)ccc2OC)cc1 (centres undefined)	–	–	–	–	–
CCC1CCCCN1C(=O)COC(=O)c1ccc(Br)o1 (centres undefined)	–	·	·	·	–
CCC(CO)Oc1cc(NC(=O)Cc2ccccc2)c2ncn(C(C)C)c2c1 (centres undefined)	–	·	·	·	–
CCOC(=O)C1(C)NC(c2ccc(OC)cc2OC)C2C(=O)N(CC)C(=O)C21 (centres undefined)	–	–	528	–	–
